ChEMBL document CHEMBL4043106, “Selective opioid growth factor receptor antagonists based on a stilbene isostere” (Bioorg Med Chem, 2017)
Calls of active or inactive are those of the source.

What was measured:
Mu-type opioid receptor [1] = molecular target: T1, Mu-type opioid receptor (Homo sapiens, UniProt P35372); assay: Agonist activity at human mu opioid receptor assessed as beta-arrestin recruitment up to 5 uM after 180 mins by chemiluminescence assay
Outline: (§1)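 Commercial β-arrestin kit using cells transfected with human MOR, DOR or KOR. Cells plated and held 48 h at 37°C in 5% CO2. Compound added for 180 min at 37°C, starting at 5 μM with 1:3 serial dilutions. Reference agonists were DADLE (DOR), Met5-enkephalin (MOR) and dynorphin A (KOR). Detection reagent then added for 1 h at room temperature in the dark; chemiluminescence read.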

[2] = molecular target: Delta-type opioid receptor (Homo sapiens) (UniProt P41143); assay: Agonist activity at human delta opioid receptor assessed as beta-arrestin recruitment up to 5 uM after 180 mins by chemiluminescence assay; outline: as §1
[3] = molecular target: T2, Kappa-type opioid receptor (Homo sapiens, UniProt P41145); assay: Agonist activity at human kappa opioid receptor assessed as beta-arrestin recruitment up to 5 uM after 180 mins by chemiluminescence assay; settings: 3 h; outline: as §1
Mu-type opioid receptor [4] = molecular target: T1, Mu-type opioid receptor; assay: Antagonist activity at mu opioid receptor (unknown origin) up to 10 uM by GTPgammaS functional assay
Outline: (§2)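 GTPγS functional assay at KOR, DOR and MOR, run in both agonist and antagonist modes, with test concentrations up to 10 μM.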

Chlorocebus aethiops [5] = organism: Chlorocebus aethiops; assay: Antagonist activity at OGFR in African green monkey COS7 cells harboring OGF assessed as increase in cell growth at 1 uM after 72 hrs by hemacytometric method
Outline: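 COS-7 cells grown in DMEM with 10% fetal calf serum and antibiotics at 37°C, 5% CO2. Seeded at 20,000 cells/well and counted 24 h later as time 0. Treated with 1 μM compound or sterile water vehicle; growth counted at 72 h.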

Mu-type opioid receptor [6] = molecular target: T1, Mu-type opioid receptor; assay: Agonist activity at mu opioid receptor (unknown origin) up to 10 uM by GTPgammaS functional assay; outline: as §2
[7] = molecular target: T2, Kappa-type opioid receptor; assay: Agonist activity at kappa opioid receptor (unknown origin) up to 10 uM by GTPgammaS functional assay; outline: as §2
[8] = molecular target: Delta-type opioid receptor (Homo sapiens) (UniProt P41143); assay: Antagonist activity at delta opioid receptor (unknown origin) up to 10 uM by GTPgammaS functional assay; outline: as §2
[9] = molecular target: T2, Kappa-type opioid receptor; assay: Antagonist activity at kappa opioid receptor (unknown origin) up to 10 uM by GTPgammaS functional assay; outline: as §2
[10] = molecular target: Delta-type opioid receptor (Homo sapiens) (UniProt P41143); assay: Agonist activity at delta opioid receptor (unknown origin) up to 10 uM by GTPgammaS functional assay; outline: as §2
[11] = molecular target: T3, Opioid growth factor receptor (Homo sapiens) (UniProt Q9NZT2); assay: Antagonist activity at OGFR in human SKOV3 cells assessed as increase in cell growth at 0.1 to 10 uM treated continuously for 24 hrs measured at 120 hrs post dose by hemacytometric method; type: cell-based
T3 sequence (whole entry): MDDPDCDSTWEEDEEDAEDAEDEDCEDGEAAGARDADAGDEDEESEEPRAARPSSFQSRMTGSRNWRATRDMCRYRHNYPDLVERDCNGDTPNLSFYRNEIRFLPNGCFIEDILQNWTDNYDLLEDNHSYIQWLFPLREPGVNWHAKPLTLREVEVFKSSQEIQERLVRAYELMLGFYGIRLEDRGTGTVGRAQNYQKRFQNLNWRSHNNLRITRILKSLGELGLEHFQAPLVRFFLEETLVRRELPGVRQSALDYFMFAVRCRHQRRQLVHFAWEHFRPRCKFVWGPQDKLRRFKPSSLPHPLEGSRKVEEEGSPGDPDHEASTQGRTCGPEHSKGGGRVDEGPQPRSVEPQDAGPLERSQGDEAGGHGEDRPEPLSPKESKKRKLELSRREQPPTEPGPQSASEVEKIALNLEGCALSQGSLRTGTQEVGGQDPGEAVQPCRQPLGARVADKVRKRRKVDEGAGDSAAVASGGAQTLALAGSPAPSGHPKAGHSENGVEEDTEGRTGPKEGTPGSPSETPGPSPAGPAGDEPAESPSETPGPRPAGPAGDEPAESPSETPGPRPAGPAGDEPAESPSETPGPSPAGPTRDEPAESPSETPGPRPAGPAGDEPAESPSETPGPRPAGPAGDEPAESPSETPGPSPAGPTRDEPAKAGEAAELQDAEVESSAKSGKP
Outline: (§3)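 SKOV-3 ovarian cancer cells in RPMI 1640 with 10% fetal calf serum and antibiotics at 37°C, 5% CO2. Seeded at 20,000 cells/well and counted after 24 h for time 0. Compound or sterile water given either continuously (24 h daily) or pulsed for 6 h every 48 h. Cells counted at 96 and 120 h; concentration series used for the dose-response.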

[12] = molecular target: T3, Opioid growth factor receptor (Homo sapiens); assay: Antagonist activity at OGFR in human SKOV3 cells assessed as increase in cell growth at 10 uM after 24 hrs by hemacytometric method; type: cell-based; outline: as §3
Chlorocebus aethiops [13] = organism: Chlorocebus aethiops; assay: Antagonist activity at OGFR in African green monkey COS7 cells harboring OGF assessed as increase in cell growth at 1 uM after 72 hrs by BrdU incorporation assay
Outline: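 COS-7 cells on coverslips exposed to compound (1 μM) for 24 h. BrdU added in fresh DMEM for 3 h, then cells stained with DAPI counterstain. At least 100 cells per treatment scored blind for BrdU incorporation; growth evaluated at 72 h.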

[14] = molecular target: T3, Opioid growth factor receptor (Homo sapiens); assay: Antagonist activity at OGFR in human SKOV3 cells assessed as cell growth inhibition at 10 uM treated as pulsed dose of 6 hrs every other day by hemacytometric method; type: cell-based; outline: as §3
[15] = molecular target: T3, Opioid growth factor receptor (Homo sapiens); assay: Antagonist activity at OGFR in human SKOV3 cells assessed as cell growth inhibition at 5 to 10 uM treated as pulsed dose of 6 hrs every other day measured at 120 hrs post dose by hemacytometric method; type: cell-based; outline: as §3
[16] = molecular target: T3, Opioid growth factor receptor (Homo sapiens); assay: Antagonist activity at OGFR in human SKOV3 cells assessed as cell growth inhibition at 10 uM treated as pulsed dose of 6 hrs every other day measured at 120 hrs post dose by hemacytometric method; type: cell-based; outline: as §3

T2 sequence (P41145 whole entry): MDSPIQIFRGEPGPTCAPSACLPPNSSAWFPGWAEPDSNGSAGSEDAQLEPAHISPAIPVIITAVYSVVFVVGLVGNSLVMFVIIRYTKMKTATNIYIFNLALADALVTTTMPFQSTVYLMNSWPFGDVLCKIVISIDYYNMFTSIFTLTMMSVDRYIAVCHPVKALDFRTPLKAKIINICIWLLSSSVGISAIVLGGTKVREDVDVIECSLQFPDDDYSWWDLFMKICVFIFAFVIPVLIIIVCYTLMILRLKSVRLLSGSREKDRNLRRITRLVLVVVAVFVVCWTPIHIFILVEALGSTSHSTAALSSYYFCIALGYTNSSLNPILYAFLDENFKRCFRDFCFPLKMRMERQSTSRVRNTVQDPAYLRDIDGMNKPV
T1 sequence (P35372 whole entry): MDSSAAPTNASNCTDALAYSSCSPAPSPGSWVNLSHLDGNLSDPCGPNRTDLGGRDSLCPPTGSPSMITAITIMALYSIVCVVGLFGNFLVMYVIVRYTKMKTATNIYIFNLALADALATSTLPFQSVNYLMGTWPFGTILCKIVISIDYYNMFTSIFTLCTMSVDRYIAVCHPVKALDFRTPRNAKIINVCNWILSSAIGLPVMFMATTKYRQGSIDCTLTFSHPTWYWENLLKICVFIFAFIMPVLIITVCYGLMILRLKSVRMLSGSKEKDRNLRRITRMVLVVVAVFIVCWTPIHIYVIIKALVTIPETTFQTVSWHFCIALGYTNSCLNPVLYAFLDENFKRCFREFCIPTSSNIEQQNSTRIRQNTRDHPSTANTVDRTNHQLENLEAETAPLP
Sequence of Delta-type opioid receptor (Homo sapiens) (P41143 whole entry): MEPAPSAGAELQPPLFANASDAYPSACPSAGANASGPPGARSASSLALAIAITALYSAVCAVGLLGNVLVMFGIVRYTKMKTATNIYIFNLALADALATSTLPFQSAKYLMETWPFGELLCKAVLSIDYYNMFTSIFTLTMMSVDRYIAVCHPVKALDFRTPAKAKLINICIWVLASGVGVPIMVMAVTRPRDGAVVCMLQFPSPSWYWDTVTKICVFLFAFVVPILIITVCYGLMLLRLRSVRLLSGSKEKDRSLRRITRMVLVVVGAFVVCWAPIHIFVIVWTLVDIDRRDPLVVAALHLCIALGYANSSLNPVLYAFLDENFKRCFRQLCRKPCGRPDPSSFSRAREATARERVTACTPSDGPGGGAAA

COc1cc(NC(=O)c2cc(O)c(O)c(CC=C(C)C)c2)c(C/C=C(\C)CCC=C(C)C)c(OC)c1
active: Cell growth increase (active/not active) (Chlorocebus aethiops [5])
inactive: Activity (Mu-type opioid receptor [1]) | Activity [2] | Activity (Mu-type opioid receptor [6]) | inhibition [8] | inhibition [9] | Activity [10]
Not Active: Activity [3] | inhibition (INH) (Mu-type opioid receptor [4]) | Activity [7]

COc1cc(OC)c(C/C=C(\C)CCC=C(C)C)c(C(=O)Nc2cc(O)c(O)c(CC=C(C)C)c2)c1
active: inhibition [11] | inhibition [12] | inhibition (Chlorocebus aethiops [13]) | growth inhibition (GI) [14] | growth inhibition (GI) [15]
Not Active: Activity [3] | inhibition (INH) (Mu-type opioid receptor [4]) | Activity [7]
inactive: Activity (Mu-type opioid receptor [1]) | Activity [2] | Activity (Mu-type opioid receptor [6]) | inhibition [8] | inhibition [9] | Activity [10]

COc1cc(NC(=O)c2ccc(O)c(O)c2CC=C(C)C)c(C/C=C(\C)CCC=C(C)C)c(OC)c1
Not Active: Activity [3] | inhibition (INH) (Mu-type opioid receptor [4]) | Activity [7]
active: inhibition [12] | Cell growth increase (active/not active) (Chlorocebus aethiops [5]) | growth inhibition (GI) [14]
inactive: Activity (Mu-type opioid receptor [1]) | Activity [2] | Activity (Mu-type opioid receptor [6]) | inhibition [8] | inhibition [9] | Activity [10]

O=C1CC[C@@]2(O)[C@H]3Cc4ccc(O)c5c4[C@@]2(CCN3CC2CC2)[C@H]1O5
active: Cell growth increase (active/not active) (Chlorocebus aethiops [5]) | growth inhibition (GI) [14]

COc1cc(/C=C/c2ccc(O)c(O)c2CC=C(C)C)c(C/C=C(\C)CCC=C(C)C)c(OC)c1
active: Cell growth increase (active/not active) (Chlorocebus aethiops [5])

COc1cc(OC)c(C/C=C(\C)CCC=C(C)C)c(C(=O)Nc2ccc(O)c(O)c2CC=C(C)C)c1
Not Active: Activity [3] | inhibition (INH) (Mu-type opioid receptor [4]) | Activity [7]
inactive: Activity (Mu-type opioid receptor [1]) | Activity [2] | Activity (Mu-type opioid receptor [6]) | inhibition (Chlorocebus aethiops [13]) | inhibition [8] | inhibition [9] | Activity [10]
active: inhibition [12] | growth inhibition (GI) [14] | growth inhibition (GI) [16]

COc1cc(/C=C/c2cc(O)c(O)c(CC=C(C)C)c2)c(C/C=C(\C)CCC=C(C)C)c(OC)c1
inactive: Cell growth increase (active/not active) (Chlorocebus aethiops [5])
